Measured values from different studies.
Protocols differ between the studies behind these lines.

SMILES	target or system	test	test system	setting	endpoint	value
O=C(NCc1cn(Cc2cccc(Cl)c2)nn1)Nc1ccc(Cl)cc1	L02	cell growth or viability, CCK-8		50 µM, 72 h	viability	100%
CNC(C)(C)COCC(=O)N1CCC[C@H](C(=O)NCc2nc(-c3ccc(C(F)(F)F)cc3)cs2)C1			Caco-2		efflux ratio	180
O=C(Nc1ccc(Cl)cc1)Nc1ccc(-c2cn(Cc3cccc(Cl)c3)nn2)cc1	L02	cell growth or viability, CCK-8		50 µM, 72 h	viability	92.6%
COc1ccc2c(c1)CN(C(=O)CCN1CCC(Cc3ccccc3)CC1)CC[S@@+]2[O-]			male human, plasma	intravenous, 0.05 mg/kg, healthy volunteers	Cmax	130 ng/mL
Cc1ccccc1Cn1cc(-c2cccc(NC(=O)Nc3ccc(F)cc3)c2)nn1	L02	cell growth or viability, CCK-8		50 µM, 72 h	viability	103%
O=C(Nc1ccc(Cl)cc1)Nc1cccc(-c2cn(Cc3cccc(Cl)c3)nn2)c1	L02	cell growth or viability, CCK-8		50 µM, 72 h	viability	71.8%
COc1ccc(NC(=O)Nc2ccc(-c3cn(Cc4cccc(Cl)c4)nn3)cc2)cc1	L02	cell growth or viability, CCK-8		50 µM, 72 h	viability	114%
O=C(COc1ccc(Cl)cc1)NC12CC(c3nnc([C@H]4C[C@@H](OC(F)(F)F)C4)o3)(C1)C2			human, plasma	oral, 100 mg, multiple doses, once daily, steady state, healthy volunteers	Cmax	5.39 µM
O=C(Nc1ccc(-c2cn(Cc3ccc(Br)cc3)nn2)cc1)Nc1ccccc1Br	L02	cell growth or viability, CCK-8		50 µM, 72 h	viability	104%
CC(C)n1c(C2CCNCC2)nc2c([N+](=O)[O-])c(Br)c(Br)cc21			human, plasma	oral, 100 mg, patients	Cmax	73.2 ng/mL
COc1ccc(-c2c(Nc3ccccn3)[nH]c3c(C4=CCCCC4)c(-c4ccccc4)nn3c2=O)cc1			human, plasma	oral, 150 mg once daily, multiple doses, patients	Cmax	4960 ng/mL
COc1ccc(NC(=O)Nc2cccc(-c3cn(Cc4cccc(Cl)c4)nn3)c2)cc1	L02	cell growth or viability, CCK-8		50 µM, 72 h	viability	123%
